# From ChEMBL document CHEMBL4715736, “Identification of anticancer agents based on the thieno[2,3-b]pyridine and 1H-pyrazole molecular scaffolds” (2016)
# Tests used:
# Assay type in all cases: functional
# SNB-19 [1] = test: Growth inhibition of human SNB-19 cells assessed as cell growth at 100 uM incubated for 48 hrs by sulforhodamine B assay relative to control; details: read-out: Activity
# UACC-62 [2] = test: Growth inhibition of human UACC-62 cells incubated for 48 hrs by sulforhodamine B assay
# How it was run: (§1)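 NCI DTP 60-line human tumour panel. Dose-response curves were run only for ligands active in the initial 10 µM screen. GI50 (concentration giving 50% of maximal inhibition of proliferation) and TGI (concentration giving total growth inhibition) were derived from these curves.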
# RXF 393 = test: Growth inhibition of human RXF 393 cells assessed as cell growth at 1 uM incubated for 48 hrs by sulforhodamine B assay relative to control; details: read-out: Activity
# K562 = test: Growth inhibition of human K562 cells assessed as cell growth at 0.1 uM incubated for 48 hrs by sulforhodamine B assay relative to control; details: read-out: Activity
# MCF7 = test: Growth inhibition of human MCF7 cells incubated for 48 hrs by sulforhodamine B assay; details: for CC50: read-out: LC50 (the source's name)
# How it was run: (§2)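 NCI60 panel at the NCI Developmental Therapeutics Program. Only compounds active in the 10 µM screen went to dose-response testing. GI50, the concentration giving 50% of maximal inhibition of proliferation, and TGI, the concentration giving total growth inhibition, were derived from the dose-response curves.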
# Hs-578T = test: Growth inhibition of human Hs-578T cells assessed as cell growth at 0.1 uM incubated for 48 hrs by sulforhodamine B assay relative to control; details: read-out: Activity
# HCT-15 [3] = test: Growth inhibition of human HCT-15 cells assessed as cell growth at 1 uM incubated for 48 hrs by sulforhodamine B assay relative to control; details: read-out: Activity
# NCI-H460 = test: Growth inhibition of human NCI-H460 cells assessed as cell growth at 0.01 uM incubated for 48 hrs by sulforhodamine B assay relative to control; details: read-out: Activity
# CAKI-1 = test: Growth inhibition of human CAKI-1 cells incubated for 48 hrs by sulforhodamine B assay; details: for CC50: read-out: LC50 (the source's name)
# How it was run: (§3)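 NCI Developmental Therapeutics Program NCI60 panel. Compounds that were active in the 10 µM one-dose screen went on to dose–response testing. Growth at each concentration is expressed relative to untreated control (100%). GI50 (concentration giving 50% of maximal inhibition of proliferation) and TGI (concentration giving total growth inhibition) were derived from the curves.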
# MDA-MB-435 [4] = test: Growth inhibition of human MDA-MB-435 cells assessed as cell growth at 1 uM incubated for 48 hrs by sulforhodamine B assay relative to control; details: read-out: Activity
# UACC-62 [5] = test: Growth inhibition of human UACC-62 cells assessed as cell growth at 100 uM incubated for 48 hrs by sulforhodamine B assay relative to control; details: read-out: Activity
# SR [6] = test: Growth inhibition of human SR cells incubated for 48 hrs by sulforhodamine B assay; how it was run: as §1
# A549 [7] = test: Growth inhibition of human A549/ATCC cells incubated for 48 hrs by sulforhodamine B assay; details: for CC50: read-out: LC50 (the source's name); how it was run: as §3
# HCT-15 [8] = test: Growth inhibition of human HCT-15 cells assessed as cell growth at 100 uM incubated for 48 hrs by sulforhodamine B assay relative to control; details: read-out: Activity
# SW-620 = test: Growth inhibition of human SW-620 cells assessed as cell growth at 1 uM incubated for 48 hrs by sulforhodamine B assay relative to control; details: read-out: Activity
# SF-268 = test: Growth inhibition of human SF-268 cells assessed as cell growth at 0.1 uM incubated for 48 hrs by sulforhodamine B assay relative to control; details: read-out: Activity
# DU-145 = test: Growth inhibition of human DU-145 cells incubated for 48 hrs by sulforhodamine B assay; details: for CC50: read-out: LC50 (the source's name); how it was run: as §3
# OVCAR-8 = test: Growth inhibition of human OVCAR-8 cells assessed as cell growth at 1 uM incubated for 48 hrs by sulforhodamine B assay relative to control; details: read-out: Activity
# SN12C = test: Growth inhibition of human SN12C cells assessed as cell growth at 100 uM incubated for 48 hrs by sulforhodamine B assay relative to control; details: read-out: Activity
# MDA-MB-468 = test: Growth inhibition of human MDA-MB-468 cells assessed as cell growth at 100 uM incubated for 48 hrs by sulforhodamine B assay relative to control; details: read-out: Activity
# OVCAR-3 = test: Growth inhibition of human OVCAR-3 cells assessed as cell growth at 100 uM incubated for 48 hrs by sulforhodamine B assay relative to control; details: read-out: Activity
# SNB-19 [9] = test: Growth inhibition of human SNB-19 cells assessed as cell growth at 0.01 uM incubated for 48 hrs by sulforhodamine B assay relative to control; details: read-out: Activity
# RPMI-8226 = test: Growth inhibition of human RPMI-8226 cells assessed as cell growth at 1 uM incubated for 48 hrs by sulforhodamine B assay relative to control; details: read-out: Activity
# COLO 205 = test: Growth inhibition of human COLO 205 cells incubated for 48 hrs by sulforhodamine B assay; how it was run: as §3
# SR [10] = test: Growth inhibition of human SR cells assessed as cell growth at 0.01 uM incubated for 48 hrs by sulforhodamine B assay relative to control; details: read-out: Activity
# SK-MEL-2 = test: Growth inhibition of human SK-MEL-2 cells incubated for 48 hrs by sulforhodamine B assay; how it was run: as §1
# BT-549 = test: Growth inhibition of human BT-549 cells assessed as cell growth at 1 uM incubated for 48 hrs by sulforhodamine B assay relative to control; details: read-out: Activity
# A549 [11] = test: Growth inhibition of human A549/ATCC cells assessed as cell growth at 100 uM incubated for 48 hrs by sulforhodamine B assay relative to control; details: read-out: Activity; how it was run: as §3
# IGROV-1 = test: Growth inhibition of human IGROV-1 cells assessed as cell growth at 0.1 uM incubated for 48 hrs by sulforhodamine B assay relative to control; details: read-out: Activity
# SNB-75 = test: Growth inhibition of human SNB-75 cells assessed as cell growth at 100 uM incubated for 48 hrs by sulforhodamine B assay relative to control; details: read-out: Activity
# MDA-MB-435 [12] = test: Growth inhibition of human MDA-MB-435 cells assessed as cell growth at 100 uM incubated for 48 hrs by sulforhodamine B assay relative to control; details: read-out: Activity
# KM12 = test: Growth inhibition of human KM12 cells incubated for 48 hrs by sulforhodamine B assay; how it was run: as §2
# M14 = test: Growth inhibition of human M14 cells assessed as cell growth at 1 uM incubated for 48 hrs by sulforhodamine B assay relative to control; details: read-out: Activity
# ACHN [13] = test: Growth inhibition of human ACHN cells assessed as cell growth at 0.1 uM incubated for 48 hrs by sulforhodamine B assay relative to control; details: read-out: Activity
# ACHN [14] = test: Growth inhibition of human ACHN cells incubated for 48 hrs by sulforhodamine B assay; how it was run: as §3
structure (smiles),measurement,setting,value
CN1CCc2nc3sc(C(N)=O)c(N)c3c(-c3cccs3)c2C1,growth at 100 µM,SNB-19 [1],14%
same,GI50,UACC-62 [2],2.38 µM
same,LC50,UACC-62 [2],72.2 µM
same,TGI,UACC-62 [2],6.56 µM
same,growth at 1 µM,RXF 393,55%
same,growth at 0.1 µM,K562,97%
same,GI50,MCF7,4.1 µM
same,TGI,MCF7,> 100 µM
same,CC50,MCF7,> 100 µM
same,growth at 0.1 µM,Hs-578T,92%
same,growth at 1 µM,HCT-15 [3],93%
same,growth at 0.01 µM,NCI-H460,109%
same,GI50,CAKI-1,2.82 µM
same,TGI,CAKI-1,> 100 µM
same,CC50,CAKI-1,> 100 µM
same,growth at 1 µM,MDA-MB-435 [4],90%
same,growth at 100 µM,UACC-62 [5],-55%
same,GI50,SR [6],1.8 µM
same,LC50,SR [6],> 100 µM
same,TGI,SR [6],7.31 µM
same,GI50,A549 [7],3.37 µM
same,TGI,A549 [7],> 100 µM
same,CC50,A549 [7],> 100 µM
same,growth at 100 µM,HCT-15 [8],6%
same,growth at 1 µM,SW-620,116%
same,growth at 0.1 µM,SF-268,110%
same,GI50,DU-145,3.91 µM
same,TGI,DU-145,86.9 µM
same,CC50,DU-145,> 100 µM
same,growth at 1 µM,OVCAR-8,82%
same,growth at 100 µM,SN12C,6%
same,growth at 100 µM,MDA-MB-468,-59%
same,growth at 100 µM,OVCAR-3,-8%
same,growth at 0.01 µM,SNB-19 [9],103%
same,growth at 1 µM,RPMI-8226,119%
same,GI50,COLO 205,1.43 µM
same,LC50 (concentration killing 50% of cells),COLO 205,9.35 µM
same,TGI,COLO 205,3.66 µM
same,growth at 0.01 µM,SR [10],97%
same,GI50,SK-MEL-2,2.67 µM
same,LC50,SK-MEL-2,> 100 µM
same,TGI,SK-MEL-2,6.22 µM
same,growth at 1 µM,BT-549,92%
same,growth at 100 µM,A549 [11],9%
same,growth at 0.1 µM,IGROV-1,116%
same,growth at 100 µM,SNB-75,-40%
same,growth at 100 µM,MDA-MB-435 [12],3%
same,GI50,KM12,2.7 µM
same,LC50,KM12,> 100 µM
same,TGI,KM12,> 100 µM
same,growth at 1 µM,M14,115%
Cc1cccc(NC(=O)c2sc3nc4c(cc3c2N)C(=O)CCC4)c1,growth at 100 µM,SNB-19 [1],-74%
same,GI50,UACC-62 [2],0.333 µM
same,LC50,UACC-62 [2],> 100 µM
same,TGI,UACC-62 [2],≥ 100 µM
same,growth at 1 µM,RXF 393,-16%
same,growth at 0.1 µM,K562,44%
same,GI50,MCF7,0.145 µM
same,TGI,MCF7,> 100 µM
same,CC50,MCF7,> 100 µM
same,growth at 0.1 µM,Hs-578T,76%
same,growth at 1 µM,HCT-15 [3],24%
same,growth at 0.01 µM,NCI-H460,104%
same,GI50,CAKI-1,0.359 µM
same,TGI,CAKI-1,> 100 µM
same,CC50,CAKI-1,> 100 µM
same,growth at 1 µM,MDA-MB-435 [4],-61%
same,growth at 100 µM,UACC-62 [5],33%
same,GI50,A549 [7],0.3 µM
same,TGI,A549 [7],> 100 µM
same,CC50,A549 [7],> 100 µM
same,growth at 100 µM,HCT-15 [8],5%
same,growth at 1 µM,SW-620,19%
same,growth at 0.1 µM,SF-268,93%
same,GI50,DU-145,0.285 µM
same,TGI,DU-145,≥ 100 µM
same,CC50,DU-145,≥ 100 µM
same,growth at 1 µM,OVCAR-8,47%
same,growth at 100 µM,SN12C,-33%
same,growth at 100 µM,MDA-MB-468,5%
same,growth at 100 µM,OVCAR-3,-23%
same,growth at 0.01 µM,SNB-19 [9],94%
same,growth at 1 µM,RPMI-8226,36%
same,growth at 0.1 µM,ACHN [13],91%
same,GI50,COLO 205,0.197 µM
same,LC50 (concentration killing 50% of cells),COLO 205,> 100 µM
same,TGI,COLO 205,≥ 100 µM
same,GI50,SK-MEL-2,0.254 µM
same,LC50,SK-MEL-2,> 100 µM
same,TGI,SK-MEL-2,> 100 µM
same,GI50,ACHN [14],0.0224 µM
same,TGI,ACHN [14],≥ 100 µM
same,CC50,ACHN [14]; read-out: LC50 (the source's name),> 100 µM
same,growth at 1 µM,BT-549,46%
same,growth at 100 µM,A549 [11],19%
same,growth at 0.1 µM,IGROV-1,86%
same,growth at 100 µM,SNB-75,1%
same,growth at 100 µM,MDA-MB-435 [12],-64%
same,GI50,KM12,0.21 µM
same,LC50,KM12,> 100 µM
same,TGI,KM12,> 100 µM
same,growth at 1 µM,M14,11%
